Here are results for five molecules from ChEMBL document CHEMBL5137029, “Chemically Tuning Resveratrol for the Effective Killing of Gram-Positive Pathogens” (J Nat Prod, 2022).

Values after ≈ are worked out from the molar mass of the structure shown. Active and inactive are the calls of the source. The rule behind the calls is not given here.

The subject of series [1] is Clostridium perfringens. Briefly: Antibacterial activity against Clostridium perfringens CECT376 incubated for 24 hrs by CLSI based broth microdilution method. The format is functional. On the technique in general: Broth dilution looks for growth in wells or tubes with falling amounts of substance.
Series [2] has as its system Bacillus cereus. Briefly: Antibacterial activity against Bacillus cereus ATCC 10987 incubated for 20 hrs by CLSI based broth microdilution method. The series is classed as functional.
For series [3], the system named is Staphylococcus aureus. Briefly: Antibacterial activity against Staphylococcus aureus LMG 8224 incubated for 20 hrs by CLSI based broth microdilution method. The format is functional.
Series [4] relates to Clostridioides difficile. Briefly: Antibacterial activity against Clostridium difficile CECT531 incubated for 24 hrs by CLSI based broth microdilution method. The format is functional.
In series [5] the test system is Enterococcus faecalis. Description: Antibacterial activity against Enterococcus faecalis V583 incubated for 20 hrs by CLSI based broth microdilution method. The series is classed as functional.
Series [6] relates to Staphylococcus aureus. Description: Bactericidal activity against Staphylococcus aureus LMG 8224 at […] measured upto 24 hrs by CLSI based broth microdilution method. The series is classed as functional, organism-based. The conditions noted are these: dose 128.0 µM.
For series [7], the system named is Bacillus cereus. Description: Bactericidal activity against Bacillus cereus ATCC 10987 at 64 uM measured upto 24 hrs by CLSI based broth microdilution method. The format is functional, organism-based. Summed up:
(§1)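 Each well then used as a 10% inoculum into fresh cMHB and incubated at 37 °C for 24 h. No regrowth in the MIC range was scored bactericidal, regrowth bacteriostatic. Triplicate.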

For series [8], the system named is Bacillus cereus. Briefly: Antibacterial activity against Bacillus cereus ATCC 10987 assessed as decrease in membrane integrity at 2x MIC incubated for 18 hrs by propidium iodide staining assay. The format is functional, organism-based. Summed up: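 B. cereus grown 18 h in LB at 37 °C, washed in 5 mM HEPES pH 7.4 + 5 mM glucose, OD600 0.5, loaded with 10 μg/mL propidium iodide for 10 min. […] Gramicidin S positive control; triplicate.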

Series [9] concerns Bacillus cereus. Briefly: Inhibition of electron transport chain in Bacillus cereus ATCC 10987 by measuring reduction of resazurin upto 120 min by resazurin dye based assay. As to conditions: DDE = dose-dependent effect. In short, it runs like this: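 B. cereus grown in LB to OD600 1, washed and resuspended in cMHB at OD600 0.2 with 100 μg/mL resazurin. Compounds added at the indicated concentrations; resorufin fluorescence (ex/em 550/590 nm) read every 5 min for 125 min. CCCP at 400, 200, 100 μM positive control; untreated cells and medium with resazurin negative controls; triplicate.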

Series [10] concerns Enterococcus faecalis. Briefly: Bactericidal activity against Enterococcus faecalis V583 at 32 uM measured upto 24 hrs by CLSI based broth microdilution method. The series is classed as functional, organism-based. Summed up: as §1
For series [11], the system named is Bacillus cereus. Briefly: Antibacterial activity against Bacillus cereus ATCC 10987 assessed as membrane potential change at 0.5 to 2X MIC incubated for 20 mins by DiSC3(5) staining based assay. The series is classed as functional, organism-based. In short, it runs like this: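 B. cereus grown in LB to OD600 1, washed in glucose-HEPES pH 7.4, OD600 0.5, loaded with 2 μM DiSC3(5) for 20 min at 37 °C for baseline. […] Gramicidin S positive control; untreated cells and dye-only medium negative controls; triplicate.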

Series [12] concerns Staphylococcus aureus. Briefly: Bactericidal activity against Staphylococcus aureus LMG 8224 measured upto 24 hrs by CLSI based broth microdilution method. The series is classed as functional. In short, it runs like this:
as §1

Series [13] can be described thus: Selectivity index, ratio of IC50 for cytotoxicity against human MRC5 cells to MIC for antibacterial activity against Enterococcus faecalis. The series is classed as toxicity, cell-based. The conditions noted are these: read-out: Selectivity Index.
Series [14] relates to Bacillus cereus. Description: Bactericidal activity against Bacillus cereus ATCC 10987 measured upto 24 hrs by CLSI based broth microdilution method. The format is functional. Summed up: as §1
Series [15] in a line: Selectivity index, ratio of IC50 for cytotoxicity against human MRC5 cells to MIC for antibacterial activity against Bacillus cereus. The series is classed as toxicity, cell-based. The conditions noted are these: read-out: Selectivity Index.
A short description of series [16]: Cytotoxicity against human MRC5 cells assessed as cellular metabolism incubated for 72 hrs by MTT assay. The series is classed as toxicity, cell-based. In short, it runs like this:
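MRC-5 cells in DMEM (1 g/L glucose) with 10% heat-inactivated FBS, 2 mM glutamine, penicillin/streptomycin, at 37 °C, 5% CO2. 5 × 10^3 cells/well seeded with increasing compound concentrations, 72 h. MTT added for 4 h, formazan dissolved in DMSO, A570 read. Sigmoidal fit for 50% growth reduction vs untreated; three independent experiments in triplicate.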

A short description of series [17]: (§2) Hemolytic activity in human erythrocytes at […] incubated for 1 hrs. The format is toxicity, cell-based, Erythrocyte. The conditions noted are these: erythrocytes, read-out: Activity.
Series [18] in a line: Selectivity index, ratio of IC50 for cytotoxicity against human MRC5 cells to MIC for antibacterial activity against Clostridium tetani. The format is toxicity, cell-based. The conditions noted are these: read-out: Selectivity Index.
Series [19] relates to Enterococcus faecalis. Description: Antibacterial activity against Enterococcus faecalis LMG 08222 incubated for 20 hrs by CLSI based broth microdilution method. The series is classed as functional.
Series [20] relates to Escherichia coli. Briefly: Antimicrobial activity against Escherichia coli LMG […] in presence of outer membrane disturbing peptide L-11 incubated for 20 hrs by CLSI based broth microdilution method. The format is functional.
Series [21] deals with Bacillus cereus. Briefly: Bactericidal activity against Bacillus cereus ATCC 10987 at 16 uM measured upto 24 hrs by CLSI based broth microdilution method. The format is functional, organism-based. In short, it runs like this: as §1
Series [22] is described as follows: Selectivity index, ratio of IC50 for cytotoxicity against human MRC5 cells to MIC for antibacterial activity against Staphylococcus aureus. The format is toxicity, cell-based. The conditions noted are these: read-out: Selectivity Index.
Series [23] concerns Staphylococcus aureus. Description: Antibacterial activity against Staphylococcus aureus LMG 15975 incubated for 20 hrs by CLSI based broth microdilution method. The format is functional.
Series [24] has as its system Enterococcus faecalis. Briefly: Antibacterial activity against Enterococcus faecalis LMG 16216 incubated for 20 hrs by CLSI based broth microdilution method. The series is classed as functional.
Series [25] relates to Escherichia coli. Briefly: Antimicrobial activity against Escherichia coli LMG […] incubated for 20 hrs by CLSI based broth microdilution method. The format is functional.
Series [26] relates to Bacillus cereus. Description: Antibacterial activity against Bacillus cereus ATCC 14579 incubated for 20 hrs by CLSI based broth microdilution method. The series is classed as functional.
In series [27] the test system is Enterococcus faecalis. Description: Bactericidal activity against Enterococcus faecalis V583 at 16 uM measured upto 24 hrs by CLSI based broth microdilution method. The format is functional, organism-based. Summed up:
as §1

Series [28] relates to Staphylococcus aureus. Description: Bactericidal activity against Staphylococcus aureus LMG 8224 at 16 uM measured upto 24 hrs by CLSI based broth microdilution method. The series is classed as functional, organism-based. Summed up:
as §1

Series [29] in a line: Antibacterial activity against Clostridium-ihumii AP5 incubated for 24 hrs by CLSI based broth microdilution method. The series is classed as functional.
Series [30] relates to Clostridium botulinum. Briefly: Antibacterial activity against Clostridium botulinum CECT551 incubated for 24 hrs by CLSI based broth microdilution method. The format is functional.
Series [31] deals with Clostridium beijerinckii. Briefly: Antibacterial activity against Clostridium beijerinckii B504 incubated for 24 hrs by CLSI based broth microdilution method. The series is classed as functional.
Series [32] relates to Enterococcus faecalis. Description: Bactericidal activity against Enterococcus faecalis V583 measured upto 24 hrs by CLSI based broth microdilution method. The format is functional. Summed up:
as §1

The test system of series [33] is Clostridium tetani. Description: Antibacterial activity against Clostridium tetani CECT 4629 incubated for 24 hrs by CLSI based broth microdilution method. The format is functional.
Series [34] concerns Staphylococcus aureus. Description: Antibacterial activity against Staphylococcus aureus LMG 10147 incubated for 20 hrs by CLSI based broth microdilution method. The format is functional.
Series [35] deals with Bacillus cereus. Description: Bactericidal activity against Bacillus cereus ATCC 10987 at […] measured upto 24 hrs by CLSI based broth microdilution method. The series is classed as functional, organism-based. As to conditions: dose 128.0 µM.
Series [36] has as its system Erythrocyte. The description is as §2. The conditions noted are these: erythrocyte, 1 h, […]. The format is toxicity, cell-based.
Series [37] deals with Enterococcus faecalis. Description: Bactericidal activity against Enterococcus faecalis V583 at […] measured upto 24 hrs by CLSI based broth microdilution method. The series is classed as functional, organism-based. As to conditions: dose 128.0 µM.

GENTAMICIN: the MIC (in general, the least concentration at which growth counts as inhibited) in series [1] was over 32 µM; in [2], 4 µM; in series [3], 1 µM; in series [4] it was over 32 µM; in [5], over 32 µM.

In the case of `CC(C)[Si](Oc1ccc(/C=C/c2cc(O)cc(O)c2)cc1)(C(C)C)C(C)C`, the result in series [6], in series [7], in series [8], in series [10] and in series [11] was Active. For the same molecule, in [9], the inhibition entry is “Dde”.

For the molecule `CC(C)(C)[Si](C)(C)Oc1ccc(/C=C/c2cc(O)cc(O)c2)cc1`, the MIC stood at 32 µM (≈ 11 µg/mL) in [12]; 32 µM (≈ 11 µg/mL) in series [14]; 13.3 µM (≈ 4.56 µg/mL) in series [1]; 8 µM (≈ 2.74 µg/mL) in series [2]; 6.6 µM (≈ 2.26 µg/mL) in series [19]; 13.3 µM in series [20]. Besides, the minimum inhibitory concentration (MIC) in [3] was 8 µM (≈ 2.74 µg/mL); in series [4], 21.3 µM (≈ 7.3 µg/mL); in series [23], 8 µM (≈ 2.74 µg/mL); in series [24] it was 8 µM (≈ 2.74 µg/mL); in series [25] it was over 128 µM; in [26], 4 µM (≈ 1.37 µg/mL). Besides, the minimum inhibitory concentration (MIC) in [5] was 8 µM (≈ 2.74 µg/mL); in [29], 16 µM (≈ 5.48 µg/mL); in [30], 13.3 µM (≈ 4.56 µg/mL); in [31], 10.6 µM (≈ 3.63 µg/mL); in [32] it was 32 µM (≈ 11 µg/mL); in series [33], 5.3 µM (≈ 1.82 µg/mL). Further, the minimal inhibitory concentration (MIC) in series [34] was 8 µM (≈ 2.74 µg/mL). Besides, the selectivity ratio in series [13], in [15], in [18] and in series [22] was 2 in each case. Further, the 50% inhibitory concentration (IC50) (as a rule, the concentration that inhibits the measured activity by half) at 72 h in [16] was 15.5 µM. For the same molecule, in [17], the hemolysis at 1 h, […] turned out to be 12.7%. Also, the result in series [21], in series [27], in series [28], in series [8] and in series [11] was Active. For the same molecule, the inhibition entry in series [9] is “Dde”.

Consider `CC(C)(C)[Si](C)(C)Oc1cc(O)cc(/C=C/c2ccc(O)cc2)c1`, for which the minimum inhibitory concentration (MIC) in series [1] turned out to be 32 µM (≈ 11 µg/mL); in series [2] it was 16 µM (≈ 5.48 µg/mL); in series [19] it was 8 µM (≈ 2.74 µg/mL); in series [3], 16 µM (≈ 5.48 µg/mL); in series [4], 26.6 µM (≈ 9.11 µg/mL); in series [23], 16 µM (≈ 5.48 µg/mL). The MIC was determined as 16 µM (≈ 5.48 µg/mL) in series [24]; 16 µM (≈ 5.48 µg/mL) in series [26]; 16 µM (≈ 5.48 µg/mL) in series [5]; 32 µM (≈ 11 µg/mL) in [29]; 16 µM (≈ 5.48 µg/mL) in series [30]; 26.6 µM (≈ 9.11 µg/mL) in series [31]. For the same molecule, the MIC is 6.6 µM (≈ 2.26 µg/mL) in series [33] and 16 µM (≈ 5.48 µg/mL) in series [34]. Moreover, the IC50 at 72 h in [16] came to 2.7 µM. In [17], the hemolysis at 1 h, […] worked out at 18.4%.

With `Oc1ccc(/C=C/c2cc(O)cc(O)c2)cc1` [RESVERATROL], the outcome in series [35], in series [6], in [37] and in [11] was Active. The Activity result in series [36] is on record as “Non-Toxic”.
